# Source: ChEMBL document CHEMBL3792382, “Synthesis of new secretory phospholipase A2-inhibitory indole containing isoxazole derivatives as anti-inflammatory and anticancer agents” (Eur J Med Chem, 2016)
# Experiments:
# [1] = Inhibition of human type 2A secretory PLA2 using diheptanoyl thio-PC as substrate after 15 mins by ELISA
# Procedure, shortened: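 Type IIA sPLA2 from a commercial kit was incubated with inhibitor and diheptanoyl thio-PC substrate for 15 min. DTNB was then added and the thiol released by hydrolysis was read at 415 nm. Control wells held no inhibitor. % inhibition = (A control − A test)/A control × 100, and IC50 was taken from the dose-response; ursolic acid served as positive control.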
# [2] = tested on: Rattus norvegicus; assay: Antiinflammatory activity against carrageenan-induced paw edema in Wistar albino rat model at 10 mg/kg, po administered 1 hr prior to carrageenan-challenge measured at 3rd hr by plethysmometer; assay type: functional
# Procedure, shortened: (§1)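 Rats were dosed orally 1 h before subplantar injection of 0.1 ml 1% λ-carrageenan in saline into the left hind paw, with saline in the right paw. Vehicle controls received saline 1 ml/kg p.o.; ursolic acid served as positive control. Paw volume was read by mercury plethysmometer before injection and at 1, 2, 3, 4 and 6 h. Results are % edema inhibition versus vehicle, mean ± SEM, n = 3-6, one-way ANOVA.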
# [3] = tested on: Rattus norvegicus; assay: Antiinflammatory activity against carrageenan-induced paw edema in Wistar albino rat model at 10 mg/kg, po administered 1 hr prior to carrageenan-challenge measured at 4th hr by plethysmometer; assay type: functional; procedure, shortened: as §1
# [4] = tested on: MCF7; assay: Antiproliferative activity against human MCF7 cells after 48 hrs by MTT assay; assay type: functional, cell-based; details: MCF7, 48 h
# Procedure, shortened: (§2)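 Cells were grown in RPMI with 10% FCS, penicillin and streptomycin at 37 °C in humidified CO2. They were exposed to a range of concentrations for 48 h, then given MTT for 2 h at 37 °C. Formazan was dissolved in DMSO and absorbance read at 570 nm (reference 620 nm). IC50 was derived from the readings, with doxorubicin as positive control.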
# [5] = Antiproliferative activity against human DU145 cells after 48 hrs by MTT assay; assay type: functional, cell-based; details: DU-145, 48 h; procedure, shortened: as §2
# [6] = Partition coefficient, logP of the compound; assay type: physicochemical; details: octanol/water
Compound,IC50 [1],IC50 [4],logP [6],inhibition in vivo at 10 mg/kg [2],inhibition in vivo at 10 mg/kg [3],IC50 [5]
Cc1ccc2[nH]cc(CNCc3cc(-c4ccc(F)c(C(F)(F)F)c4)no3)c2c1,10.2 µM,10 µM,4.85,75.7%,76.5%,14.2 µM
Cc1ccc(-c2cc(CNCc3c[nH]c4ccccc34)on2)cc1,22.7 µM,–,3.89,–,–,–
Fc1ccc(-c2cc(CNCc3c[nH]c4ccccc34)on2)cc1C(F)(F)F,21.5 µM,–,4.43,–,–,–
Cc1ccc(-c2cc(CNCc3c[nH]c4ccc(Br)cc34)on2)cc1,27.3 µM,–,4.67,–,–,–
COc1ccc(-c2cc(CNCc3c[nH]c4ccc(Br)cc34)on2)cc1,32.6 µM,–,4.28,–,–,–
Brc1ccc2[nH]cc(CNCc3cc(-c4ccccc4)no3)c2c1,32.5 µM,–,4.23,–,–,–
Fc1ccc(-c2cc(CNCc3c[nH]c4ccc(Br)cc34)on2)cc1C(F)(F)F,17.2 µM,–,5.21,–,–,–
Cc1ccc(-c2cc(CNCc3c[nH]c4ccc(C)cc34)on2)cc1,21.6 µM,–,4.33,–,–,–
COc1cccc2c1C(=O)c1c(O)c3c(c(O)c1C2=O)C[C@@](O)(C(=O)CO)C[C@@H]3O[C@H]1C[C@H](N)[C@H](O)[C@H](C)O1 [DOXORUBICIN],–,–,–,–,–,4.75 µM

# The next lines start with results.
IC50 [1],IC50 [4],logP [6],Compound,inhibition in vivo at 10 mg/kg [2],inhibition in vivo at 10 mg/kg [3],IC50 [5]
18.2 µM,–,3.5,COc1ccc(-c2cc(CNCc3c[nH]c4ccccc34)on2)cc1,–,–,–
30.6 µM,–,3.44,c1ccc(-c2cc(CNCc3c[nH]c4ccccc34)on2)cc1,–,–,–
25.6 µM,–,3.4,O=[N+]([O-])c1ccc(-c2cc(CNCc3c[nH]c4ccccc34)on2)cc1,–,–,–
24.6 µM,–,3.92,COc1ccc(-c2cc(CNCc3c[nH]c4ccc(C)cc34)on2)cc1,–,–,–
22.4 µM,–,4.19,O=[N+]([O-])c1ccc(-c2cc(CNCc3c[nH]c4ccc(Br)cc34)on2)cc1,–,–,–
27.9 µM,–,3.87,Cc1ccc2[nH]cc(CNCc3cc(-c4ccccc4)no3)c2c1,–,–,–
19.4 µM,–,3.83,Cc1ccc2[nH]cc(CNCc3cc(-c4ccc([N+](=O)[O-])cc4)no3)c2c1,–,–,–
12.6 µM,–,–,C[C@H]1[C@H](C)CC[C@]2(C(=O)O)CC[C@]3(C)C(=CC[C@@H]4[C@@]5(C)CC[C@H](O)C(C)(C)[C@@H]5CC[C@]43C)[C@H]12 [URSOLIC ACID],73%,75.2%,–
